This assay concerns the target T1, Neuropeptide Y receptor type 1 (Homo sapiens, UniProt P25929).
T1 sequence (P25929 whole entry): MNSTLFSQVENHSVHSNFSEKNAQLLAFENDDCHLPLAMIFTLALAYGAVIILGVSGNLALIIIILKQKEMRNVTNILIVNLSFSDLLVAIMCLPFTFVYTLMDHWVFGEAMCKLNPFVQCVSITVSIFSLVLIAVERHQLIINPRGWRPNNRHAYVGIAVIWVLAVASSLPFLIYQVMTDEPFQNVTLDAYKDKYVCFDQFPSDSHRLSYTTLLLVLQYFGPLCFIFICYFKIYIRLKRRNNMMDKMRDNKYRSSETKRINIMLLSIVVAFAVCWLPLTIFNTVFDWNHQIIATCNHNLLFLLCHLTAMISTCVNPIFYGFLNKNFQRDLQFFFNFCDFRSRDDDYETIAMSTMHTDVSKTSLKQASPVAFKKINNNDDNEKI
Put plainly: In vitro binding affinity towards Neuropeptide Y receptor type 1 was determined as potency to displace [125I]-peptide YY binding to human neuroblastoma SK-N-MC cells. It counts as cell-based. An outline of the steps:
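Intact SK-N-MC cells grown 2 days, washed with HEPES (20 mM)-buffered Hank's solution pH 7.4 plus 1% BSA, then incubated with 0.1 nM [125I]PYY and varying concentrations of unlabeled compound at 37 °C for 60 min. Washed twice with ice-cold buffer, lysed in 1 N NaOH, gamma-counted. Nonspecific binding defined with 10^-6 M NPY.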
`C/N=C(/Nc1ccc(O)cc1)NC1CCc2ccccc2N(Cc2cccc(NC(=O)NC(C)C)c2)C1=O` (stereo not drawn) registered a Ki of 7.3 nM.
For `CC(C)NC(=O)Nc1cccc(CN2C(=O)C(NC(=O)Nc3ccc4ncccc4c3)CCc3ccccc32)c1` (stereo not drawn) the value was 56 nM; for `O=C(Nc1ccccc1)NC1CCc2ccccc2N(Cc2cccc(NC(=O)N3CCOCC3)c2)C1=O` (stereo not drawn), over 10000 nM.
For `CC(C)NC(=O)Nc1cccc(CN2C(=O)C(N=C(Nc3ccc(O)cc3)NC(C)C)CCc3ccccc32)c1` (stereo not drawn), the Ki is 36 nM.
For `CC(C)NC(=O)Nc1cccc(CN2C(=O)C(NC(=O)Nc3ccccn3)CCc3ccccc32)c1` (stereo not drawn) the value was 240 nM; for `CC(C)NC(=O)Nc1cccc(CN2C(=O)C(NC(=O)Nc3ccc(-c4ccccc4)cc3)CCc3ccccc32)c1` (stereo not drawn), 610 nM.
`CC(C)NC(=O)Nc1cccc(CN2C(=O)C(NC(=O)Nc3ccc4ocnc4c3)CCc3ccccc32)c1` (stereo not drawn): the affinity corresponds to a Ki of 17 nM.
In the case of `CC(C)NC(=O)Nc1cccc(CN2C(=O)C(NC(=O)Oc3ccccc3)CCc3ccccc32)c1` (stereo not drawn) it was 2100 nM.
For `CC(C)NC(=O)Nc1cccc(CN2C(=O)C(CNC(=O)Nc3ccccc3)CCc3ccccc32)c1` (stereo not drawn) the value was 1400 nM; for `CC(C)NC(=O)Nc1cccc(CN2C(=O)C(COC(=O)Nc3ccccc3)CCc3ccccc32)c1` (stereo not drawn), 4100 nM; for `CC(C)NC(=O)Nc1cccc(CN2C(=O)C(NC(=O)Nc3ccc4c(c3)OCO4)CCc3ccccc32)c1` (stereo not drawn), 28 nM.
As for `CC(C)NC(=O)Nc1cccc(CN2C(=O)C(NC(=O)Nc3cc[nH]n3)CCc3ccccc32)c1` (stereo not drawn), the Ki is over 10000 nM.
`CC(C)NC(=O)Nc1cccc(CN2C(=O)C(OC(=O)Nc3ccccc3)CCc3ccccc32)c1` (stereo not drawn) came in with a Ki of 450 nM.
In the case of `CC(C)NC(=O)Nc1cccc(CN2C(=O)C(NC(=O)Nc3ccc4ccsc4c3)CCc3ccccc32)c1` (stereo not drawn) it was 7.8 nM.
In the case of `CC(C)NC(=O)Cc1cccc(CN2C(=O)C(NC(=O)Nc3ccccc3)CCc3ccccc32)c1` (stereo not drawn) it was 3800 nM; in that of `CC(C)NC(=O)Nc1cccc(CN2C(=O)C(NC(=O)Nc3ccc([N+](=O)[O-])cc3)CCc3ccccc32)c1` (stereo not drawn), 88 nM; in that of `CC(C)NC(=O)Nc1cccc(CN2C(=O)C(NC(=O)Nc3ccccc3)CCCc3ccccc32)c1` (stereo not drawn), 56 nM.
For `CC(C)NC(=O)Nc1cccc(CN2C(=O)C(NC(=O)Nc3ccc4[nH]ncc4c3)CCc3ccccc32)c1` (stereo not drawn) the value was 26 nM; for `CC(C)NC(=O)Nc1cccc(CN2C(=O)C(NC(=O)Nc3ccc4c(c3)C(=O)N(C)C4=O)CCc3ccccc32)c1` (stereo not drawn), 780 nM; for `O=C(Nc1ccccc1)NC1CCc2ccccc2N(Cc2cccc(NC(=O)Oc3ccccc3)c2)C1=O` (stereo not drawn), over 10000 nM.
On to `CC(C)NC(=O)Nc1cccc(CN2C(=O)C(NC(=O)Nc3ccccc3F)CCc3ccccc32)c1` (stereo not drawn), for which the affinity, expressed as Ki, was 7.6 nM.
In the case of `O=C(Nc1cccc(CN2C(=O)C(NC(=O)Nc3ccccc3)CCc3ccccc32)c1)NC1CC1` (stereo not drawn) it was 910 nM; in that of `CNC(=O)Nc1cccc(CN2C(=O)C(NC(=O)Nc3ccccc3)CCc3ccccc32)c1` (stereo not drawn), 7300 nM; in that of `CC(C)NC(=O)Nc1cccc(CN2C(=O)C(/N=C(\N)Nc3ccc(O)cc3)CCc3ccccc32)c1` (stereo not drawn), 2.9 nM.
In the case of `CC(C)NC(=O)Nc1cccc(CN2C(=O)C(NC(=O)Nc3ccc4sccc4c3)CCc3ccccc32)c1` (stereo not drawn) it was 13 nM.
In turn, `CC(C)NC(=O)Nc1cccc(CN2C(=O)C(NC(=O)Nc3ccccc3)COc3ccccc32)c1` (stereo not drawn) returned an inhibition constant Ki of 470 nM.
For `CC(C)NC(=O)Nc1cccc(CN2C(=O)C(NC(=O)Nc3ccc4c(c3)OCCO4)CCc3ccccc32)c1` (stereo not drawn) the value was 18 nM; for `C/N=C(/Nc1ccccc1)NC1CCc2ccccc2N(Cc2cccc(NC(=O)NC(C)C)c2)C1=O` (stereo not drawn), 15 nM.
Take `O=C(Nc1ccccc1)Nc1cccc(CN2C(=O)C(NC(=O)Nc3ccccc3)CCc3ccccc32)c1` (stereo not drawn): the Ki is over 10000 nM.
For `COc1ccc(NC(=O)NC2CCc3ccccc3N(Cc3cccc(NC(=O)NC(C)C)c3)C2=O)cc1` (stereo not drawn) the value was 80 nM; for `CC(C)NC(=O)Nc1cccc(CN2C(=O)C(NS(=O)(=O)c3ccccc3)CCc3ccccc32)c1` (stereo not drawn), 5500 nM.
Compound `CC(C)NC(=O)Nc1nc(CN2C(=O)C(NC(=O)Nc3ccc(F)cc3F)CCc3ccccc32)cs1` (stereo not drawn) came in with a Ki of over 10000 nM.
In the case of `CC(C)NC(=O)Nc1cccc(CN2C(=O)C(NC(=O)Nc3ccc(N(C)C)cc3)CCc3ccccc32)c1` (stereo not drawn) it was 66 nM.
For `CC(C)NC(=O)Nc1cccc(CN2C(=O)C(NC(=O)Nc3nc4ccccc4s3)CCc3ccccc32)c1` (stereo not drawn) the value was 690 nM; for `CC(C)NC(=O)Nc1cccc(CN2C(=O)C(NC(=O)Nc3ccc(O)cc3)CCc3ccccc32)c1` (stereo not drawn), 82 nM; for `CC(C)NC(=O)Nc1cccc(CN2C(=O)C(NC(=O)Nc3ccc4[nH]ccc4c3)CCc3ccccc32)c1` (stereo not drawn), 18 nM.
`COC(=O)Nc1cccc(CN2C(=O)C(NC(=O)Nc3ccccc3)CCc3ccccc32)c1` (stereo not drawn): the inhibitory constant (Ki) is over 10 nM.
In the case of `CC(C)NC(=O)Nc1cccc(CN2C(=O)C(NC(=O)Nc3cc(F)cc(F)c3)CCc3ccccc32)c1` (stereo not drawn) it was 86 nM; in that of `CC(C)NC(=O)Nc1cccc(CN2C(=O)C(NC(=O)Nc3ccc(F)cc3F)CCc3ccccc32)c1` (stereo not drawn), 7.8 nM; in that of `CC(C)OC(=O)Nc1cccc(CN2C(=O)C(NC(=O)Nc3ccccc3)CCc3ccccc32)c1` (stereo not drawn), 690 nM.
For `CC(C)NC(=O)Nc1cccc(CN2C(=O)C(NC(=O)Nc3ccc4scnc4c3)CCc3ccccc32)c1` (stereo not drawn) the value was 24 nM; for `CC(C)NC(=O)Nc1cccc(CN2C(=O)C(N=C(NCCO)Nc3ccc(O)cc3)CCc3ccccc32)c1` (stereo not drawn), 65 nM; for `CC(C)NC(=O)Nc1cccc(CN2C(=O)C(NC(=O)Nc3ccc4c(c3)CCC4)CCc3ccccc32)c1` (stereo not drawn), 17 nM.
In the case of `CC(C)NC(=O)Nc1cccc(CN2C(=O)C(NC(=O)Nc3ccncc3)CCc3ccccc32)c1` (stereo not drawn) it was 83 nM; in that of `CC(C)NC(=O)Nc1cccc(CN2C(=O)C(NC(=O)Nc3ccc4ccoc4c3)CCc3ccccc32)c1` (stereo not drawn), 7.8 nM.
As to `CC(C)NC(=O)Nc1cccc(CN2C(=O)C(NC(=O)Nc3ccc4c(c3)C(=O)NC4=O)CCc3ccccc32)c1` (stereo not drawn), the affinity corresponds to a Ki of 25 nM.
For `CC(C)NC(=O)Nc1cccc(CN2C(=O)C(NC(=O)c3ccccc3)CCc3ccccc32)c1` (stereo not drawn) the value was over 10000 nM; for `CC(C)NC(=O)Nc1cccc(CN2C(=O)C(NC(=O)Nc3cccc(F)c3F)CCc3ccccc32)c1` (stereo not drawn), 100 nM.
In the case of `CC(C)(C)OC(=O)Nc1cccc(CN2C(=O)C(NC(=O)Nc3ccccc3)CCc3ccccc32)c1` (stereo not drawn) it was 1200 nM.
In the case of `CC(C)NC(=O)Nc1cccc(CN2C(=O)C(NC(=O)Nc3ccc(Cl)cc3)CCc3ccccc32)c1` (stereo not drawn) it was 71 nM.
Turning to `CC(C)CNC(=O)Nc1cccc(CN2C(=O)C(NC(=O)Nc3ccccc3)CCc3ccccc32)c1` (stereo not drawn), the Ki turned out to be 140 nM.
For the compound `CN(C(=O)OC(C)(C)C)c1cccc(CN2C(=O)C(NC(=O)Nc3ccccc3)CCc3ccccc32)c1` (stereo not drawn), the Ki was over 10000 nM.
`CC(C)NC(=O)Nc1cccc(CN2C(=O)C(NC(=O)Nc3nccs3)CCc3ccccc32)c1` (stereo not drawn) displayed an inhibition constant Ki of 160 nM.
In the case of `CC(C)(C)NC(=O)Nc1cccc(CN2C(=O)C(NC(=O)Nc3ccccc3)CCc3ccccc32)c1` (stereo not drawn) it was 75 nM; in that of `CC(C)NC(=O)Nc1cccc(CN2C(=O)C(NC(=O)Nc3ccccc3)CCc3ccccc32)c1` (stereo not drawn), 43 nM; in that of `CC(C)NC(=O)Nc1cccc(CN2C(=O)C(NC(=O)Nc3ccc(N)cc3)CCc3ccccc32)c1` (stereo not drawn), 200 nM.
For `CC(C)NC(=O)Nc1cccc(CN2C(=O)C(NC(=O)Nc3cnc4ccccc4c3)CCc3ccccc32)c1` (stereo not drawn) the value was 140 nM; for `CC(C)NC(=O)Nc1cccc(CN2C(=O)C(NC(=O)Nc3ccc4ncsc4c3)CCc3ccccc32)c1` (stereo not drawn), 5.1 nM; for `Nc1cccc(CN2C(=O)C(NC(=O)Nc3ccccc3)CCc3ccccc32)c1` (stereo not drawn), over 10000 nM.
Turning to `CC(C)NC(=O)Nc1cccc(CN2CCCCC(NC(=O)Nc3ccccc3)C2=O)c1` (stereo not drawn), the Ki was determined as 7000 nM.
For `CC(C)NC(=O)Nc1cccc(CN2C(=O)C(NC(=O)Nc3ccc(F)cc3)CCc3ccccc32)c1` (stereo not drawn) the value was 29 nM; for `CC(C)NC(=O)Nc1cccc(CN2C(=O)C(NC(=O)Nc3nncs3)CCc3ccccc32)c1` (stereo not drawn), 150 nM; for `NC(=O)Nc1cccc(CN2C(=O)C(NC(=O)Nc3ccccc3)CCc3ccccc32)c1` (stereo not drawn), over 10000 nM.

For the origin of these results see ChEMBL document CHEMBL1132300, “1,3-Disubstituted benzazepines as novel, potent, selective neuropeptide Y Y1 receptor antagonists” (J Med Chem, 1999).
